Data from ChEMBL document CHEMBL2380295, “Structure-activity studies on the side chain of a simplified analog of aplysiatoxin (aplog-1) with anti-proliferative activity” (Bioorg Med Chem, 2013).

Legend:
[1] = tested on: OVCAR-8; test: Growth inhibition of human OVCAR8 cells after 48 hrs by sulforhodamine B assay; type: functional; conditions: OVCAR-8, 48 h
Outline: (§1)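 Yamori 39-line human cancer panel, NCI method with modifications. Cells plated in RPMI 1640 plus 5% FBS, attached overnight, then exposed 48 h to compound at 10^-8, 10^-7, 10^-6, 10^-5 and 10^-4 M. Sulforhodamine B staining read at 525 nm; % growth = 100[(T−T0)/(C−T0)] from duplicate-point averages, with T0 the time-zero absorbance. GI50 is the concentration giving 50.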

[2] = tested on: ACHN; test: Growth inhibition of human ACHN cells after 48 hrs by sulforhodamine B assay; type: functional; outline: as §1
[3] = tested on: PC-3; test: Growth inhibition of human PC3 cells after 48 hrs by sulforhodamine B assay; type: functional; conditions: PC-3, 48 h; outline: as §1
[4] = tested on: U-251; test: Growth inhibition of human U251 cells after 48 hrs by sulforhodamine B assay; type: functional; conditions: U-251, 48 h; outline: as §1
[5] = tested on: SNB-78; test: Growth inhibition of human SNB78 cells after 48 hrs by sulforhodamine B assay; type: functional; conditions: SNB-78, 48 h; outline: as §1
[6] = tested on: A549; test: Growth inhibition of human A549 cells after 48 hrs by sulforhodamine B assay; type: functional; conditions: A549, 48 h; outline: as §1
[7] = tested on: Human gammaherpesvirus 4; test: Induction of EBV-early antigen expressed in human Raji cells at 10^-7 M after 48 hrs by immunofluorescence assay relative to control; type: organism-based; conditions: human gammaherpesvirus 4, raji, 0.1 µM
Outline: (§2)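 Raji B-lymphoblastoid cells (5 × 10^5/mL) in RPMI 1640 with 10% FBS, with 4 mM sodium n-butyrate as synergist and test compound at 10^-7 or 10^-6 M (final DMSO 0.4%). Incubated 48 h at 37 °C under 5% CO2. Smears were stained by indirect immunofluorescence using NPC patient serum and FITC anti-human IgG. At least 500 cells counted; % EA-positive recorded; n = 3, SEM.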

[8] = tested on: SK-OV-3; test: Growth inhibition of human SKOV3 cells after 48 hrs by sulforhodamine B assay; type: functional; conditions: SK-OV-3, 48 h; outline: as §1
[9] = tested on: NCI-H460; test: Growth inhibition of human NCI-H460 cells after 48 hrs by sulforhodamine B assay; type: functional; conditions: NCI-H460, 48 h; outline: as §1
[10] = tested on: DU-145; test: Growth inhibition of human DU145 cells after 48 hrs by sulforhodamine B assay; type: functional; conditions: DU-145, 48 h; outline: as §1
[11] = tested on: MKN-74; test: Growth inhibition of human MKN74 cells after 48 hrs by sulforhodamine B assay; type: functional; conditions: MKN-74, 48 h; outline: as §1
[12] = tested on: HCT-116; test: Growth inhibition of human HCT116 cells after 48 hrs by sulforhodamine B assay; type: functional; conditions: HCT-116, 48 h; outline: as §1
[13] = tested on: NCI-H226; test: Growth inhibition of human NCI-H226 cells after 48 hrs by sulforhodamine B assay; type: functional; conditions: NCI-H226, 48 h; outline: as §1
[14] = Cytotoxicity against human Raji cells assessed as cell viability at 10^-6 M; type: cell-based; conditions: read-out: Activity
[15] = tested on: LOX IMVI; test: Growth inhibition of human LOXIMVI cells after 48 hrs by sulforhodamine B assay; type: functional; outline: as §1
[16] = tested on: MCF7; test: Growth inhibition of human MCF7 cells after 48 hrs by sulforhodamine B assay; type: functional; conditions: MCF7, 48 h; outline: as §1
[17] = tested on: KM12; test: Growth inhibition of human KM12 cells after 48 hrs by sulforhodamine B assay; type: functional; conditions: KM12, 48 h; outline: as §1
[18] = Cytotoxicity against human Raji cells assessed as cell viability at 10^-7 M; type: cell-based; conditions: read-out: Activity
[19] = Growth inhibition of human HBC5 cells after 48 hrs by sulforhodamine B assay; type: functional; conditions: HBC5, 48 h; outline: as §1
[20] = tested on: Human gammaherpesvirus 4; test: Induction of EBV-early antigen expressed in human Raji cells at 10^-6 M after 48 hrs by immunofluorescence assay relative to control; type: organism-based; conditions: human gammaherpesvirus 4, raji, 1 µM; outline: as §2
[21] = tested on: DMS-273; test: Growth inhibition of human DMS273 cells after 48 hrs by sulforhodamine B assay; type: functional; conditions: DMS-273, 48 h; outline: as §1
[22] = tested on: MKN-7; test: Growth inhibition of human MKN7 cells after 48 hrs by sulforhodamine B assay; type: functional; conditions: MKN-7, 48 h; outline: as §1
[23] = Growth inhibition of human BSY1 cells after 48 hrs by sulforhodamine B assay; type: functional; conditions: BSY-1, 48 h; outline: as §1
[24] = target: T1, Protein kinase C delta type (Homo sapiens, UniProt Q05655); test: Inhibition of [3H]PDBu binding to PKCdelta-C1B domain peptide (unknown origin)
T1 sequence (Q05655 whole entry, the tested form may be a part): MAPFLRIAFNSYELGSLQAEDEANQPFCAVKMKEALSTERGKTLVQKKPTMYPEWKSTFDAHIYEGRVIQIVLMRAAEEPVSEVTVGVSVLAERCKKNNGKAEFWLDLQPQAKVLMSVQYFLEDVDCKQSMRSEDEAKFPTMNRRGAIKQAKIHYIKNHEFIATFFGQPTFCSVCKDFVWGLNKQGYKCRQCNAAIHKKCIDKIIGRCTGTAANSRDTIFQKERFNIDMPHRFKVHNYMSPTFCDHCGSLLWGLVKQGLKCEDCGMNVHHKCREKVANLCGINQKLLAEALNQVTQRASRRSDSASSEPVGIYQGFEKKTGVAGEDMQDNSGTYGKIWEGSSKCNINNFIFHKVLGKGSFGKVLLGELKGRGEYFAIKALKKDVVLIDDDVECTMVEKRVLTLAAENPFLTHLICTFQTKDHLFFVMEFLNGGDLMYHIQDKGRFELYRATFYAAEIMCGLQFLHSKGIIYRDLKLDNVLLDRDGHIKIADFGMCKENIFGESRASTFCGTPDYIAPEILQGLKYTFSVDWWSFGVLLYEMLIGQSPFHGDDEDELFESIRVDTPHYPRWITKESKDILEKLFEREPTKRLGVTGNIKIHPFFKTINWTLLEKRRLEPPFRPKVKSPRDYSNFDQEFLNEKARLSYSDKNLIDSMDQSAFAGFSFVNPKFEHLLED
Outline: (§3)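 Competitive [3H]PDBu binding used 14 or 40 nM PKCδ C1 peptide and 20 nM [3H]PDBu (19.6 Ci/mmol), in 50 mM Tris-maleate (pH 7.4 at 4 °C) with 50 µg/mL phosphatidylserine, 3 mg/mL bovine γ-globulin and varied inhibitor concentrations. IC50 was taken as 50% inhibition of specific binding. Ki was derived by the Sharkey–Blumberg method.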

[25] = tested on: HCT-15; test: Growth inhibition of human HCT15 cells after 48 hrs by sulforhodamine B assay; type: functional; conditions: HCT-15, 48 h; outline: as §1
[26] = tested on: St-4; test: Growth inhibition of human St-4 cells after 48 hrs by sulforhodamine B assay; type: functional; conditions: St-4, 48 h; outline: as §1
[27] = tested on: NCI-H522; test: Growth inhibition of human NCI-H522 cells after 48 hrs by sulforhodamine B assay; type: functional; conditions: NCI-H522, 48 h; outline: as §1
[28] = tested on: SNB-75; test: Growth inhibition of human SNB75 cells after 48 hrs by sulforhodamine B assay; type: functional; conditions: SNB-75, 48 h; outline: as §1
[29] = tested on: MKN-45; test: Growth inhibition of human MKN45 cells after 48 hrs by sulforhodamine B assay; type: functional; conditions: MKN-45, 48 h; outline: as §1
[30] = Growth inhibition of human HBC4 cells after 48 hrs by sulforhodamine B assay; type: functional; conditions: HBC4, 48 h; outline: as §1
[31] = tested on: SF-295; test: Growth inhibition of human SF295 cells after 48 hrs by sulforhodamine B assay; type: functional; conditions: SF-295, 48 h; outline: as §1
[32] = tested on: OVCAR-3; test: Growth inhibition of human OVCAR3 cells after 48 hrs by sulforhodamine B assay; type: functional; conditions: OVCAR-3, 48 h; outline: as §1
[33] = Growth inhibition of human RXF631L cells after 48 hrs by sulforhodamine B assay; type: functional; conditions: RXF 631, 48 h; outline: as §1
[34] = tested on: NCI-H23; test: Growth inhibition of human NCI-H23 cells after 48 hrs by sulforhodamine B assay; type: functional; conditions: NCI-H23, 48 h; outline: as §1
[35] = tested on: MDA-MB-231; test: Growth inhibition of human MDA-MB-231 cells after 48 hrs by sulforhodamine B assay; type: functional; conditions: MDA-MB-231, 48 h; outline: as §1
[36] = tested on: MKN-28; test: Growth inhibition of human MKN28 cells after 48 hrs by sulforhodamine B assay; type: functional; conditions: MKN-28, 48 h; outline: as §1
[37] = Octanol-water partition coefficient, log P of the compound by HPLC analysis; type: physicochemical
Outline: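 log P was estimated from HPLC retention, with column dead time measured using unretained formamide.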

[38] = tested on: OVCAR-4; test: Growth inhibition of human OVCAR4 cells after 48 hrs by sulforhodamine B assay; type: functional; conditions: OVCAR-4, 48 h; outline: as §1
[39] = Growth inhibition of human MKN1 cells after 48 hrs by sulforhodamine B assay; type: functional; conditions: MKN-1, 48 h; outline: as §1
[40] = tested on: SF-268; test: Growth inhibition of human SF268 cells after 48 hrs by sulforhodamine B assay; type: functional; conditions: SF-268, 48 h; outline: as §1
[41] = tested on: DMS-114; test: Growth inhibition of human DMS114 cells after 48 hrs by sulforhodamine B assay; type: functional; conditions: DMS-114, 48 h; outline: as §1
[42] = tested on: OVCAR-5; test: Growth inhibition of human OVCAR5 cells after 48 hrs by sulforhodamine B assay; type: functional; conditions: OVCAR-5, 48 h; outline: as §1
[43] = tested on: SF-539; test: Growth inhibition of human SF539 cells after 48 hrs by sulforhodamine B assay; type: functional; conditions: SF-539, 48 h; outline: as §1
[44] = Growth inhibition of human HCC2998 cells after 48 hrs by sulforhodamine B assay; type: functional; conditions: HCC 2998, 48 h; outline: as §1
[45] = target: T1, Protein kinase C delta type; test: Inhibition of [3H]PDBu binding to PKCdelta-C1A domain peptide (unknown origin); outline: as §3
[46] = tested on: HT-29; test: Growth inhibition of human HT-29 cells after 48 hrs by sulforhodamine B assay; type: functional; conditions: HT-29, 48 h; outline: as §1

CC1(C)CC[C@@H]2CC(=O)O[C@@H](CO)CC(=O)O[C@@H]3C[C@@H](CCCCc4c(Br)cc(Br)c(O)c4Br)O[C@@]1(C3)O2
GI50 [1]: 17.4 µM | GI50 [2]: 16.2 µM | GI50 [3]: 13.2 µM | GI50 [4]: 16.2 µM | GI50 [5]: 47.9 µM | GI50 [6]: 12.6 µM | Activity [7]: 1.9% | GI50 [8]: 32.4 µM | GI50 [9]: 3.24 µM | GI50 [10]: 17 µM | GI50 [11]: 21.9 µM | GI50 [12]: 17.8 µM | GI50 [13]: 16.2 µM | viability at 1 µM [14]: 40% | GI50 [15]: 11.7 µM | GI50 [16]: 19.5 µM | GI50 [17]: 16.6 µM | viability at 0.1 µM [18]: 40% | GI50 [19]: 22.9 µM | Activity [20]: 1.9% | GI50 [21]: 18.2 µM | GI50 [22]: 20.9 µM | GI50 [23]: 21.4 µM | Ki [24]: 0.0069 µM | GI50 [25]: 18.2 µM | GI50 [26]: 3.09 µM | GI50 [27]: 20.4 µM | GI50 [28]: 26.3 µM | GI50 [29]: 11.5 µM | GI50 [30]: 0.871 µM | GI50 [31]: 13.2 µM | GI50 [32]: 15.5 µM | GI50 [33]: 21.9 µM | GI50 [34]: 14.1 µM | GI50 [35]: 12 µM | GI50 [36]: 18.2 µM | logP [37]: 5.5 | GI50 [38]: 20.9 µM | GI50 [39]: 14.8 µM | GI50 [40]: 20.9 µM | GI50 [41]: 25.7 µM | GI50 [42]: 18.6 µM | GI50 [43]: 13.5 µM | GI50 [44]: 7.59 µM | Ki [45]: 0.079 µM | GI50 [46]: 16.6 µM

CC1(C)CC[C@@H]2CC(=O)O[C@@H](CO)CC(=O)O[C@@H]3C[C@@H](CCCCc4cc(O)ccc4I)O[C@@]1(C3)O2
GI50 [1]: 16.2 µM | GI50 [2]: 10.7 µM | GI50 [3]: 4.68 µM | GI50 [4]: 12.9 µM | GI50 [5]: 15.1 µM | GI50 [6]: 4.07 µM | Activity [7]: 1.3% | GI50 [8]: 15.8 µM | GI50 [9]: 10.5 µM | GI50 [10]: 12.9 µM | GI50 [11]: 11.7 µM | GI50 [12]: 10.5 µM | GI50 [13]: 12.6 µM | viability at 1 µM [14]: 50% | GI50 [15]: 2 µM | GI50 [16]: 13.8 µM | GI50 [17]: 10.5 µM | viability at 0.1 µM [18]: 50% | GI50 [19]: 15.8 µM | Activity [20]: 1.4% | GI50 [21]: 0.251 µM | GI50 [22]: 11.5 µM | GI50 [23]: 9.77 µM | Ki [24]: 0.0046 µM | GI50 [25]: 15.1 µM | GI50 [26]: 0.427 µM | GI50 [27]: 11.7 µM | GI50 [28]: 10.5 µM | GI50 [29]: 12 µM | GI50 [30]: 0.158 µM | GI50 [31]: 6.31 µM | GI50 [32]: 5.89 µM | GI50 [33]: 12.9 µM | GI50 [34]: 7.94 µM | GI50 [35]: 1.55 µM | GI50 [36]: 0.813 µM | logP [37]: 4.2 | GI50 [38]: 13.8 µM | GI50 [39]: 10.7 µM | GI50 [40]: 13.8 µM | GI50 [41]: 11 µM | GI50 [42]: 5.13 µM | GI50 [43]: 11 µM | GI50 [44]: 0.891 µM | Ki [45]: 0.11 µM | GI50 [46]: 13.8 µM
